# Test results published in ChEMBL document CHEMBL4325893, “Synthesis and antibacterial profiles of targeted triclosan derivatives” (2019).
# Experiments:
# Hafnia alvei = experiment: Antibacterial activity against Hafnia alvei 13337 after 18 hrs; type: functional; conditions: Hafnia alvei, 13337, 18 h
# Outline: (§1)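 Broth microdilution in Nutrient Broth No. 2; stocks in ethanol diluted to 0.01–128 µg/ml (triclosan) or 0.25–256 µg/ml (glycosides). Overnight 37 °C NB2 cultures diluted 1 in 10^4 in saline and added to the dilutions. Incubation at 37 °C with agitation, OD read every 15 min; MIC is the lowest concentration preventing any OD rise after 18 h.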
# Escherichia coli [1] = experiment: Antibacterial activity against Escherichia coli ATCC 11775 after 18 hrs; type: functional; outline: as §1
# Escherichia coli [2] = experiment: Antibacterial activity against Escherichia coli ATCC 25922 after 18 hrs; type: functional; conditions: ATCC 25922, 18 h; outline: as §1
# Cronobacter sakazakii = experiment: Antibacterial activity against Cronobacter sakazakii 29544 after 18 hrs; type: functional; conditions: Cronobacter sakazakii, 29544, 18 h; outline: as §1
# Staphylococcus aureus [3] = experiment: Antibacterial activity against Staphylococcus aureus ATCC 25923 after 18 hrs; type: functional; conditions: ATCC 25923, 18 h; outline: as §1
# Proteus vulgaris = experiment: Antibacterial activity against Proteus vulgaris OCC 195 after 18 hrs; type: functional; conditions: OCC 195, 18 h; outline: as §1
# Staphylococcus aureus [4] = experiment: Antibacterial activity against Staphylococcus aureus ATCC 29213 after 18 hrs; type: functional; conditions: ATCC 29213, 18 h; outline: as §1
# Bacillus cereus = experiment: Antibacterial activity against Bacillus cereus ATCC 14579 after 18 hrs; type: functional; conditions: ATCC 14579, 18 h; outline: as §1
# Enterococcus faecalis [5] = experiment: Antibacterial activity against Enterococcus faecalis ATCC 33186 after 18 hrs; type: functional; conditions: ATCC 33186, 18 h; outline: as §1
# Salmonella typhimurium = experiment: Antibacterial activity against Salmonella enterica subspecies enterica serotype typhimurium ATCC 14028 after 18 hrs; type: functional, Salmonella enterica subsp. enterica serovar Typhimurium; conditions: ATCC 14028, 18 h; outline: as §1
# Streptococcus pyogenes = experiment: Antibacterial activity against Streptococcus pyogenes ATCC 19615 after 18 hrs; type: functional; conditions: ATCC 19615, 18 h
# Outline: (§2)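 Broth microdilution in Nutrient Broth No. 2. Ethanol stocks were diluted in broth to 0.01–128 µg/ml for triclosan and 0.25–256 µg/ml for glycosides. Overnight 37°C NB2 cultures were diluted 1 in 10^4 in saline and added to the wells. Plates were incubated at 37°C with OD read every 15 min after agitation. MIC was the lowest concentration giving no OD increase at 18 h.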
# Escherichia coli [6] = experiment: Antibacterial activity against Escherichia coli NCTC 13216 after 18 hrs; type: functional; conditions: NCTC 13216, 18 h; outline: as §1
# Klebsiella pneumoniae [7] = experiment: Antibacterial activity against Klebsiella pneumoniae ATCC 13883 after 18 hrs; type: functional; conditions: ATCC 13883, 18 h; outline: as §1
# [8] = Antibacterial activity against Salmonella enterica subspecies enterica serotype Nottingham NCTC 7832 after 18 hrs; type: functional, Salmonella enterica subsp. enterica serovar Nottingham; conditions: NCTC 7832, 18 h; outline: as §1
# Klebsiella aerogenes [9] = experiment: Antibacterial activity against Enterobacter aerogenes ATCC 13048 after 18 hrs; type: functional; conditions: ATCC 13048, 18 h; outline: as §1
# Citrobacter freundii [10] = experiment: Antibacterial activity against Citrobacter freundii OCC 851 after 18 hrs; type: functional; conditions: OCC 851, 18 h; outline: as §1
# [11] = tested on: Salmonella enterica subsp. enterica serovar Abony; experiment: Antibacterial activity against Salmonella enterica subspecies enterica serotype Abony NCTC 6017 after 18 hrs; type: functional; conditions: NCTC 6017, 18 h; outline: as §1
# Klebsiella aerogenes [12] = experiment: Antibacterial activity against Klebsiella aerogenes NCTC 8167 after 18 hrs; type: functional; conditions: NCTC 8167, 18 h; outline: as §1
# Escherichia coli [13] = experiment: Antibacterial activity against Escherichia coli OCC 122 after 18 hrs; type: functional; conditions: OCC 122, 18 h; outline: as §1
# Staphylococcus aureus [14] = experiment: Antibacterial activity against Staphylococcus aureus ATCC 6538 after 18 hrs; type: functional; conditions: ATCC 6538, 18 h; outline: as §1
# Escherichia coli [15] = experiment: Antibacterial activity against Escherichia coli ATCC 35218 after 18 hrs; type: functional; conditions: ATCC 35218, 18 h; outline: as §1
# Streptococcus pneumoniae [16] = experiment: Antibacterial activity against Streptococcus pneumoniae ATCC 49619 after 18 hrs; type: functional; conditions: ATCC 49619, 18 h; outline: as §2
# Staphylococcus aureus [17] = experiment: Antibacterial activity against Staphylococcus aureus OCC 104 after 18 hrs; type: functional; conditions: OCC 104, 18 h; outline: as §1
# [18] = Antibacterial activity against Salmonella enterica subspecies enterica serotype Poona NCTC 4840 after 18 hrs; type: functional, Salmonella enterica subsp. enterica serovar Poona; conditions: NCTC 4840, 18 h; outline: as §1
# [19] = tested on: Staphylococcus epidermidis; experiment: Antibacterial activity against Staphylococcus epidermidis 155 after 18 hrs; type: functional; conditions: Staphylococcus epidermidis, 155, 18 h; outline: as §1
# Escherichia coli [20] = experiment: Antibacterial activity against Escherichia coli 700728 after 18 hrs; type: functional; conditions: Escherichia coli, 700728, 18 h; outline: as §1
# Escherichia coli [21] = experiment: Antibacterial activity against Escherichia coli ATCC 8739 after 18 hrs; type: functional; conditions: ATCC 8739, 18 h; outline: as §1
# [22] = Antibacterial activity against Salmonella enterica subspecies enterica serotype Virchow NCTC 5742 after 18 hrs; type: functional, Salmonella enterica subsp. enterica serovar Virchow; conditions: NCTC 5742, 18 h; outline: as §1
# Escherichia hermannii = experiment: Antibacterial activity against Escherichia hermannii 33650 after 18 hrs; type: functional; conditions: Atlantibacter hermannii, 33650, 18 h; outline: as §1
# Bacillus subtilis = experiment: Antibacterial activity against Bacillus subtilis NCTC 10073 after 18 hrs; type: functional; conditions: NCTC 10073, 18 h; outline: as §1
# [23] = Antibacterial activity against Salmonella enterica subspecies enterica serotype Arizonae OCC 706 after 18 hrs; type: functional, Salmonella enterica subsp. enterica serovar Arizonae; conditions: OCC 706, 18 h; outline: as §1
# Proteus mirabilis = experiment: Antibacterial activity against Proteus mirabilis ATCC 12453 after 18 hrs; type: functional; conditions: ATCC 12453, 18 h; outline: as §1
# [24] = Antibacterial activity against Enterobacter cloacae ATCC 13047 after 18 hrs; type: functional, Enterobacter cloacae subsp. cloacae; conditions: ATCC 13047, 18 h; outline: as §1
# Staphylococcus aureus [25] = experiment: Antibacterial activity against Staphylococcus aureus NCTC 13758 after 18 hrs; type: functional; conditions: NCTC 13758, 18 h; outline: as §1
# Aeromonas hydrophila = experiment: Antibacterial activity against Aeromonas hydrophila OCC 778 after 18 hrs; type: functional; conditions: OCC 778, 18 h; outline: as §1
# Staphylococcus aureus [26] = experiment: Antibacterial activity against Staphylococcus aureus ATCC 9144 after 18 hrs; type: functional; conditions: ATCC 9144, 18 h; outline: as §1
# [27] = Antibacterial activity against Salmonella enterica subspecies enterica serotype Infantis OCC 2133 after 18 hrs; type: functional, Salmonella enterica subsp. enterica serovar Infantis; conditions: OCC 2133, 18 h; outline: as §1
# Streptococcus pneumoniae [28] = experiment: Antibacterial activity against Streptococcus pneumoniae 6305 after 18 hrs; type: functional; conditions: Streptococcus pneumoniae, 6305, 18 h; outline: as §2
# Streptococcus agalactiae = experiment: Antibacterial activity against Streptococcus agalactiae OCC 182 after 18 hrs; type: functional; conditions: OCC 182, 18 h; outline: as §2
# [29] = tested on: Staphylococcus haemolyticus; experiment: Antibacterial activity against Staphylococcus haemolyticus OCC 2223 after 18 hrs; type: functional; conditions: OCC 2223, 18 h; outline: as §2
# Citrobacter freundii [30] = experiment: Antibacterial activity against Citrobacter freundii 8090 after 18 hrs; type: functional; conditions: Citrobacter freundii, 8090, 18 h; outline: as §1
# [31] = Antibacterial activity against Salmonella enterica subspecies enterica serotype Dublin OCC 627 after 18 hrs; type: functional, Salmonella enterica subsp. enterica serovar Dublin; conditions: OCC 627, 18 h; outline: as §1
# Escherichia coli [32] = experiment: Antibacterial activity against Escherichia coli ATCC 10536 after 18 hrs; type: functional; conditions: ATCC 10536, 18 h; outline: as §1
# [33] = tested on: Staphylococcus epidermidis; experiment: Antibacterial activity against Staphylococcus epidermidis ATCC 12228 after 18 hrs; type: functional; conditions: ATCC 12228, 18 h; outline: as §1
# Staphylococcus aureus [34] = experiment: Antibacterial activity against Staphylococcus aureus OCC 106 after 18 hrs; type: functional; conditions: OCC 106, 18 h; outline: as §1
# [35] = Antibacterial activity against Salmonella enterica subspecies enterica serotype Indiana OCC 597 after 18 hrs; type: functional, Salmonella enterica subsp. enterica serovar Indiana; conditions: OCC 597, 18 h; outline: as §1
# Enterococcus faecalis [36] = experiment: Antibacterial activity against Enterococcus faecalis ATCC 29212 after 18 hrs; type: functional; conditions: ATCC 29212, 18 h; outline: as §1
# Enterococcus faecium = experiment: Antibacterial activity against Enterococcus faecium ATCC 19434 after 18 hrs; type: functional; conditions: ATCC 19434, 18 h; outline: as §1
# [37] = tested on: Staphylococcus epidermidis; experiment: Antibacterial activity against Staphylococcus epidermidis ATCC 14990 after 18 hrs; type: functional; conditions: ATCC 14990, 18 h; outline: as §1
# Pseudomonas aeruginosa = experiment: Antibacterial activity against Pseudomonas aeruginosa ATCC 27853 after 18 hrs; type: functional; conditions: ATCC 27853, 18 h; outline: as §1
# Klebsiella pneumoniae [38] = experiment: Antibacterial activity against Klebsiella pneumoniae ATCC 10031 after 18 hrs; type: functional; conditions: ATCC 10031, 18 h; outline: as §1
# [39] = tested on: Staphylococcus saprophyticus; experiment: Antibacterial activity against Staphylococcus saprophyticus ATCC 15305 after 18 hrs; type: functional; conditions: ATCC 15305, 18 h; outline: as §2
# Staphylococcus aureus [40] = experiment: Antibacterial activity against Staphylococcus aureus ATCC 6538P after 18 hrs; type: functional; outline: as §1
# Serratia marcescens = experiment: Antibacterial activity against Serratia marcescens OCC 217 after 18 hrs; type: functional; conditions: OCC 217, 18 h; outline: as §1
# Streptococcus viridans = experiment: Antibacterial activity against Streptococcus viridans OCC 234 after 18 hrs; type: functional; conditions: OCC 234, 18 h; outline: as §2
# Salmonella enteritidis = experiment: Antibacterial activity against Salmonella enterica subspecies enterica serotype Enteritidis 13076 after 18 hrs; type: functional, Salmonella enterica subsp. enterica serovar Enteritidis; conditions: Salmonella enterica, 13076, 18 h; outline: as §1
# [41] = Antibacterial activity against Salmonella enterica subspecies enterica serotype Pullorum OCC 273 after 18 hrs; type: functional, Salmonella enterica subsp. enterica serovar Pullorum; conditions: OCC 273, 18 h; outline: as §1
structure (smiles),measurement,setting,value
O[C@@H]1[C@H](Oc2cc(Cl)ccc2Oc2ccc(Cl)cc2Cl)OC[C@@H](O)[C@H]1O,MIC,Hafnia alvei,4 µg/mL
same,MIC,Escherichia coli [1],8 to 32 µg/mL
same,MIC,Escherichia coli [2],8 to 32 µg/mL
same,MIC,Cronobacter sakazakii,128 µg/mL
same,MIC,Staphylococcus aureus [3],4 to 8 µg/mL
same,MIC,Proteus vulgaris,128 µg/mL
same,MIC,Staphylococcus aureus [4],4 to 8 µg/mL
same,MIC,Bacillus cereus,128 µg/mL
same,MIC,Enterococcus faecalis [5],256 µg/mL
same,MIC,Salmonella typhimurium,32 to 64 µg/mL
same,MIC,Streptococcus pyogenes,32 µg/mL
same,MIC,Escherichia coli [6],8 to 32 µg/mL
same,MIC,Klebsiella pneumoniae [7],4 µg/mL
same,MIC,[8],32 to 64 µg/mL
same,MIC,Klebsiella aerogenes [9],128 µg/mL
same,MIC,Citrobacter freundii [10],64 µg/mL
same,MIC,[11],32 to 64 µg/mL
same,MIC,Klebsiella aerogenes [12],32 µg/mL
same,MIC,Escherichia coli [13],8 to 32 µg/mL
same,MIC,Staphylococcus aureus [14],4 to 8 µg/mL
same,MIC,Escherichia coli [15],8 to 32 µg/mL
same,MIC,Streptococcus pneumoniae [16],64 µg/mL
same,MIC,Staphylococcus aureus [17],4 to 8 µg/mL
same,MIC,[18],32 to 64 µg/mL
same,MIC,[19],8 to 16 µg/mL
same,MIC,Escherichia coli [20],8 to 32 µg/mL
same,MIC,Escherichia coli [21],8 to 32 µg/mL
same,MIC,[22],32 to 64 µg/mL
same,MIC,Escherichia hermannii,32 µg/mL
same,MIC,Bacillus subtilis,128 µg/mL
same,MIC,[23],32 to 64 µg/mL
same,MIC,Proteus mirabilis,32 µg/mL
same,MIC,[24],16 µg/mL
same,MIC,Staphylococcus aureus [25],4 to 8 µg/mL
same,MIC,Aeromonas hydrophila,> 256 µg/mL
same,MIC,Staphylococcus aureus [26],4 to 8 µg/mL
same,MIC,[27],32 to 64 µg/mL
same,MIC,Streptococcus pneumoniae [28],64 µg/mL
same,MIC,Streptococcus agalactiae,128 µg/mL
same,MIC,[29],128 µg/mL
same,MIC,Citrobacter freundii [30],64 µg/mL
same,MIC,[31],32 to 64 µg/mL
same,MIC,Escherichia coli [32],8 to 32 µg/mL
same,MIC,[33],8 to 16 µg/mL
same,MIC,Staphylococcus aureus [34],4 to 8 µg/mL
same,MIC,[35],32 to 64 µg/mL
same,MIC,Enterococcus faecalis [36],256 µg/mL
same,MIC,Enterococcus faecium,256 µg/mL
same,MIC,[37],8 to 16 µg/mL
same,MIC,Pseudomonas aeruginosa,> 256 µg/mL
same,MIC,Klebsiella pneumoniae [38],4 µg/mL
same,MIC,[39],64 µg/mL
same,MIC,Staphylococcus aureus [40],4 to 8 µg/mL
same,MIC,Serratia marcescens,> 256 µg/mL
same,MIC,Streptococcus viridans,128 µg/mL
same,MIC,Salmonella enteritidis,32 to 64 µg/mL
same,MIC,[41],32 to 64 µg/mL
